{
  "source": "ChEMBL document CHEMBL2331234",
  "about": "“Novel analgesic/anti-inflammatory agents: 1,5-diarylpyrrole nitrooxyalkyl ethers and related compounds as cyclooxygenase-2 inhibiting nitric oxide donors” (J Med Chem, 2013)",
  "key": {"[1]": {"system": "Rattus norvegicus", "test": "Antiinflammatory activity in Sprague-Dawley/Wistar rat assessed as decrease in carrageenan-induced hyperalgesia at 20 mg/kg, po administered 4 hrs after carrageenan-challenge measured after 120 mins (reference value: 31.4 +/- 3.7 g)", "type": "functional"}, "[2]": {"system": "Rattus norvegicus", "test": "Antiinflammatory activity in Sprague-Dawley/Wistar rat assessed as decrease in carrageenan-induced hyperalgesia at 20 mg/kg, po administered 4 hrs after carrageenan-challenge measured after 60 mins (reference value: 33.9 +/- 3.7 g)", "type": "functional"}, "[3]": {"system": "Rattus norvegicus", "test": "Antiinflammatory activity in Sprague-Dawley/Wistar rat assessed as decrease in carrageenan-induced hyperalgesia at 20 mg/kg, po administered 4 hrs after carrageenan-challenge measured after 30 mins (reference value: 34.8 +/- 3.0 g)", "type": "functional"}, "[4]": {"system": "Aorta", "test": "Vasorelaxant activity in Wistar rat endothelium-removed thoracic aortic rings assessed as reduction of KCl-induced vasoconstriction at 0.001 uM to 10 uM treated after KCl-challenge in presence of guanylate cyclase inhibitor 1H-[1,2,4]-oxadiazolo[4,3-a]quinoxalin-1-one", "type": "functional, tissue-based", "how_it_was_run": "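Endothelium-denuded aortic rings from male Wistar rats (250-350 g) were preincubated with ODQ 1 µM. Rings were contracted with KCl 30 mM, then given 3-fold increasing concentrations from 1 nM to 10 µM. Emax is the % relaxation of KCl tone. pIC50 was calculated when efficacy reached 50%, from 6-10 experiments.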"}, "[5]": {"system": "Aorta", "test": "Vasorelaxant activity in Wistar rat endothelium-removed thoracic aortic rings assessed as reduction of KCl-induced vasoconstriction treated after KCl-challenge", "type": "functional, tissue-based", "how_it_was_run": "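Thoracic aortic rings from male Wistar rats (250-350 g), endothelium removed by rubbing; removal confirmed as <10% relaxation to ACh 10 µM in KCl 30 mM-contracted rings. Rings contracted with KCl 30 mM; at plateau, 3-fold increasing compound concentrations (1 nM-10 µM) added. Isometric tension recorded. Emax given as % of KCl tone; pIC50 as -log molar concentration halving that tone. 6-10 experiments; also run with ODQ 1 µM.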"}, "[6]": {"biological_target": "T1, Prostaglandin G/H synthase 1 (Mus musculus, UniProt P22437)", "T1 sequence (P22437 whole entry)": "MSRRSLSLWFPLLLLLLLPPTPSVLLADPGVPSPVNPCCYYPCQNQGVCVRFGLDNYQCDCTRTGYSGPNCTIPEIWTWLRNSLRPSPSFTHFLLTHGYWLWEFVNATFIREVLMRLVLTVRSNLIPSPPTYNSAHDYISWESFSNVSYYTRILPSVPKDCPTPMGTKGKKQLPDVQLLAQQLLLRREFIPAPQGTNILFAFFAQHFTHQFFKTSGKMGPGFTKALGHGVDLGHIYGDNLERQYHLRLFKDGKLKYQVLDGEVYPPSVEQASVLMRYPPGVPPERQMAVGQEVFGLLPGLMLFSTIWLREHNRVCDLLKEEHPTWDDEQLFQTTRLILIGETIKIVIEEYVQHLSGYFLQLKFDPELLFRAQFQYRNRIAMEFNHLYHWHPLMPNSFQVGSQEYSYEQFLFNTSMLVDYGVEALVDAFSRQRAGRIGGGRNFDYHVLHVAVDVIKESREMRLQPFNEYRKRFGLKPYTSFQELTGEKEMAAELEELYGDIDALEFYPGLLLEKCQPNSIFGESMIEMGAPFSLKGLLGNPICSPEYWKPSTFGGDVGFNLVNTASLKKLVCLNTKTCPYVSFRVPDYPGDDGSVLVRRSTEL", "test": "Inhibition of arachidonic acid-induced COX1 activity in mouse J774 cells assessed as decrease in PGE2 levels incubated for 15 mins prior to arachidonic acid-challenge measured after 30 mins by RIA", "type": "cell-based", "how_it_was_run": "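Cells were in DMEM with 10% FBS and adhered for 2 h at 37 °C. They were pretreated with compound (10 µM; 0.1-1 µM where inhibition exceeded 50%) for 15 min, then given 15 µM arachidonic acid for 30 min at 37 °C. Supernatant PGE2 was measured by RIA. Triplicate wells were used and the mean of three experiments reported. IC50 came from a variable-slope sigmoidal fit.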"}, "[7]": {"test": "(§1) Inhibition of interleukin 1 beta-induced glycosaminoglycan release in bovine articular cartilage of metacarpophalangeal joints of feet treated 48 hrs after interleukin 1beta-challenge by DMB colorimetric assay", "type": "functional, Bos taurus", "how_it_was_run": "(§2)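 Bovine metacarpophalangeal cartilage slices (about 100 mg per well) were cultured in serum-free DMEM at 37 °C, 5% CO2, with medium changed on days 1 and 2. On day 3 the slices were challenged with IL-1β 30 ng/mL plus compound for 48 h. GAG release was measured by the DMB (Farndale) assay and expressed as % of IL-1β alone, n = 3. EC50 is given with 95% CI.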"}, "[8]": {"organism": "Bos taurus", "test": "as §1", "type": "functional", "how_it_was_run": "as §2"}, "[9]": {"system": "Rattus norvegicus", "test": "Antiinflammatory activity in Sprague-Dawley/Wistar osteoarthritis model rat assessed as decrease in monoiodoacetate-induced hyperalgesia at 20 mg/kg, po bid for 14 days administered from day of monoiodoacetate-challenge followed by additional compound treatment after 30 mins […] by paw pressure test (reference value: 30.4 +/- 3.1 g)", "type": "functional"}, "[10]": {"system": "Rattus norvegicus", "test": "Antiinflammatory activity in Sprague-Dawley/Wistar osteoarthritis model rat assessed as decrease in monoiodoacetate-induced hyperalgesia at 20 mg/kg, po bid for 14 days administered from day of monoiodoacetate-challenge […] post by paw pressure test (reference value: 32.6 +/- 2.9 g)", "type": "functional"}, "[11]": {"system": "Rattus norvegicus", "test": "Antiinflammatory activity in Sprague-Dawley/Wistar rat assessed as decrease in carrageenan-induced paw edema at 20 mg/kg, po administered 3 hrs 30 mins after carrageenan-challenge measured after 60 mins (reference value: 2.48 +/- 0.06 mL)", "type": "functional"}, "[12]": {"system": "Rattus norvegicus", "test": "Antiinflammatory activity in Sprague-Dawley/Wistar rat assessed as decrease in carrageenan-induced hyperalgesia at 10 mg/kg, po administered 4 hrs after carrageenan-challenge measured after 30 mins (reference value: 34.8 +/- 3.0 g)", "type": "functional"}},
  "note": "The source made the active and inactive calls. The rule behind the calls is not given here.",
  "data": [
    {"smiles": "Cc1c(CCOCCO[N+](=O)[O-])cc(-c2ccc(S(C)(=O)=O)cc2)n1-c1ccc(F)cc1", "values": [
      {"measurement": "Activity", "setting": "[1]", "result": 43.8, "unit": "g"},
      {"measurement": "Activity", "setting": "[2]", "result": 49.2, "unit": "g"},
      {"measurement": "Activity", "setting": "[3]", "result": 56.8, "unit": "g"},
      {"measurement": "Activity", "setting": "[4]", "result": "inactive"},
      {"measurement": "IC50", "setting": "[5]", "result": "≥ 10", "unit": "µM"},
      {"measurement": "pIC50", "setting": "[5]", "result": "Dose-dependent effect"},
      {"measurement": "IC50", "setting": "[6]", "result": "> 10", "unit": "µM"},
      {"measurement": "IC50", "setting": "[7]", "result": 1500, "unit": "nM"},
      {"measurement": "inhibition", "setting": "[8]", "result": "Dose-dependent effect"},
      {"measurement": "Activity", "setting": "[9]", "result": 45.1, "unit": "g"},
      {"measurement": "Activity", "setting": "[10]", "result": 43.5, "unit": "g"},
      {"measurement": "Activity", "setting": "[11]", "result": 1.92, "unit": "mL"},
      {"measurement": "Activity", "setting": "[12]", "result": 55.1, "unit": "g"}
    ]}
  ]
}
